Published values of several laboratories.
Each line is one published result; the experiments were not run side by side.

| Structure (SMILES) | cell line | test | setting | measurement | value |
| --- | --- | --- | --- | --- | --- |
| CC#CC(=O)N1CC[C@@H](n2cc(-c3ccc(Oc4c(F)cccc4F)cc3)c3c(N)n[nH]c(=O)c32)C1 | Granta-519 | cell growth or viability, ATP luminescence | 72 h | GI50 | 2.69 µM |
| CC[C@@H]1C=CC(=O)O[C@@H]1C[C@@H](O)[C@H](C)[C@H](OC)[C@@H](C)Cc1ccccc1 | OVCAR-5 | cell growth or viability, MTT | 48 h | GI50 | 0.0575 µM |
| CC/C(=C(\c1ccccc1)c1ccc(OCCN(C)C)cc1)c1ccccc1 | Capan-2 | cell growth or viability, ATP luminescence | 72 h | EC90 | 25.8 µM |
| C=CC(=O)N1CCC[C@@H](n2nc(-c3ccc(Oc4ccccc4)cc3)c3c(N)ncnc32)C1 | Z-138 | cell growth or viability, ATP luminescence | 72 h | GI50 | 17.2 µM |
| COc1ccc(S(=O)(=O)Nc2ccc3oc(-c4ccc(NC(=O)c5cccc(C)c5[N+](=O)[O-])cc4)nc3c2)cc1 | DLD-1 | colony formation |  | EC50 | 16 µM |
| CC[C@@H]1C=CC(=O)O[C@@H]1C[C@@H](OC)[C@H](C)[C@H](OC)[C@@H](C)Cc1ccc(F)cc1 | OVCAR-5 | cell growth or viability, MTT | 48 h | GI50 | 0.784 µM |
| C[C@]12CC[C@@H]3c4ccc(O)cc4CC[C@H]3[C@@H]1CC[C@@H]2O | Capan-2 | cell growth or viability, ATP luminescence | 72 h | EC90 | 150 µM |
| COc1cc(Nc2nccc(-c3cnn4nc(OC)ccc34)n2)cc(C(F)(F)F)c1 | BEN | cell growth or viability, ATP luminescence |  | IC50 | > 3 µM |
| COc1ccc(-c2ccc(-c3ccc(C(=N)N)nc3)s2)cc1Cl | OVCAR-5 | cell growth or viability, SRB |  | GI50 | 1.86 µM |
